Assays:
[1] = Ratio of relative Vmax to that of Km values.; assay type: ADME
[2] = tested on: L1210; experiment: Compound was tested for inhibition of L1210 cell growth.; assay type: functional, cell-based; details: Mus musculus
Summary of the method: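 Exponentially growing L1210 mouse leukemia cells seeded at (2.0–2.5) × 10^4/mL in RPMI-1640 with 10% dialyzed fetal bovine serum. Compound added in phosphate-buffered saline. Incubated 72 h at 37 °C, 5% CO2, humidified. Cells counted with a Coulter counter. IC50 taken from 1 or 2 experiments.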

[3] = Relative maximal velocity (Vmax) as folylpolyglutamate synthetase substrate of the compound.; assay type: ADME

Ratio [1]	IC50 [2]	Relative Vmax [3]	Compound
0.7	217 µM	1.06	N#Cc1nc(CNc2ccc(C(=O)NC(CCC(=O)O)C(=O)O)cc2)cnc1N (stereo not given)
1.52	5.5 µM	0.99	NC(=O)c1nc(CNc2ccc(C(=O)NC(CCC(=O)O)C(=O)O)cc2)cnc1N (stereo not given)

Further lines, the molecule ahead of its results:

Compound	Ratio [1]	IC50 [2]	Relative Vmax [3]
NC(=O)c1nc(CN(C=O)c2ccc(C(=O)NC(CCC(=O)O)C(=O)O)cc2)cnc1N (stereo not given)	2.6	85 µM	1.84
Nc1nc(N)c2nc(CNc3ccc(C(=O)N[C@@H](CCC(=O)O)C(=O)O)cc3)cnc2n1 [AMINOPTERIN]	10.1		1.59
Nc1nc2ncc(CNc3ccc(C(=O)N[C@@H](CCC(=O)O)C(=O)O)cc3)nc2c(=O)[nH]1 [FOLIC ACID]	1		1
CN(Cc1cnc2nc(N)nc(N)c2n1)c1ccc(C(=O)N[C@@H](CCC(=O)O)C(=O)O)cc1 [METHOTREXATE]	0.9		0.99

Reference: ChEMBL document CHEMBL1125814, “Folic acid analogues lacking the 2-carbon are substrates for folylpolyglutamate synthetase and inhibit cell growth” (J Med Chem, 1991)
